Reference: ChEMBL document CHEMBL3817746, “6-Oxooxazolidine-quinazolines as noncovalent inhibitors with the potential to target mutant forms of EGFR” (Bioorg Med Chem, 2016)
Active and inactive are the calls of the source. The calls are words filed in the database; no cut-off is given here.

How the values were obtained:
NCI-H1975 = test: Antiproliferative activity against human NCI-H1975 cells expressing L858R/T790M mutant EGFR after 72 hrs by MTT assay; format: functional, cell-based; conditions: NCI-H1975, 72 h
A-431 = test: Antiproliferative activity against human A431 cells overexpressing wild-type EGFR after 72 hrs by MTT assay; format: functional, cell-based; conditions: A-431, 72 h
A549 = test: Cytotoxicity against human A549 cells assessed as cell growth inhibition after 72 hrs by MTT assay; format: ADME, cell-based; conditions: A549, 72 h
[1] = target: Epidermal growth factor receptor (Homo sapiens, UniProt P00533, L858R); test: Inhibition of recombinant human EGFR L858R mutant expressed in baculovirus infected insect cells preincubated for 5 mins followed by ATP addition for 30 mins by HTRF assay
In short: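 Purchased EGFR L858R kinase and substrate were preincubated with compound for 5 min in enzymatic buffer. ATP was then added to start the reaction, which ran 30 min at room temperature. It was stopped with EDTA-containing detection reagents, and HTRF detection ran for 1 h. IC50 was fitted from the dose-response data as the mean of three independent experiments.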

[2] = target: T1, Epidermal growth factor receptor (Homo sapiens, UniProt P00533); test: Inhibition of wild type human EGFR preincubated for 5 mins followed by ATP addition for 30 mins by HTRF assay
[3] = target: Epidermal growth factor receptor (Homo sapiens, UniProt P00533, T790M); test: Inhibition of EGFR T790M mutant (unknown origin) preincubated for 5 mins followed by ATP addition for 30 mins by HTRF assay; format: protein assay
HepG2 = test: Cytotoxicity against human HepG2 cells assessed as cell growth inhibition after 72 hrs by MTT assay; format: ADME, cell-based; conditions: HepG2, 72 h
[4] = Chemical stability of the compound assessed as compound remaining at 1 uM at pH 7.4 after 24 hrs by HPLC-HRMS method; format: physicochemical; conditions: buffer, read-out: Stability
In short: (§1)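 Buffers were 0.2 M PBS at pH 7.4, 9.0 or 10.0, held at 37 °C. Compound stock was made in CH3CN, then diluted into pre-warmed buffer. Aliquots taken at regular time points were injected directly into LC-TOF MS, and percentage of parent compound remaining was read out.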

[5] = Chemical stability of the compound assessed as compound remaining at 1 uM at pH 10 after 24 hrs by HPLC-HRMS method; format: physicochemical; conditions: buffer, read-out: Stability; in short: as §1
[6] = target: T1, Epidermal growth factor receptor; test: Inhibition of EGF-induced EGFR phosphorylation in human A431 cells at 1 uM preincubated for 1 hr followed by EGF addition for 15 mins by Western blot analysis; format: cell-based; conditions: A-431
In short: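 A431 cells (5 x 10^5/well) were seeded overnight. They were exposed to 1 µM compound for 1 h at 37 °C, then immediately given EGF (20 ng/ml) for 15 min. Whole-cell lysates were made in Tris/NaCl/EDTA/SDS/deoxycholate/NP-40 buffer with aprotinin and PMSF, then cleared at 4 °C. Equal protein was run on SDS-PAGE and blotted for EGFR, p-EGFR and β-actin, with ECL detection.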

[7] = Chemical stability of the compound assessed as compound remaining at 1 uM at pH 9 after 24 hrs by HPLC-HRMS method; format: physicochemical; conditions: buffer, read-out: Stability; in short: as §1
[8] = target: T1, Epidermal growth factor receptor; test: Inhibition of EGF-induced EGFR phosphorylation in human A431 cells at 1 uM preincubated for 1 hr followed by compound washout for 5 hrs and subsequent EGF addition for 15 mins by Western blot analysis; format: cell-based; conditions: A-431
In short: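 A431 cells (5 x 10^5/well) were seeded overnight and treated with 1 µM compound for 1 h at 37 °C. Cells were washed 10 times with fresh medium over 5 h, then stimulated with EGF (20 ng/ml) for 15 min. Lysates were made in RIPA-type buffer with protease inhibitors, and equal protein was immunoblotted for EGFR, p-EGFR and β-actin, with ECL detection.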

T1 sequence (P00533 whole entry): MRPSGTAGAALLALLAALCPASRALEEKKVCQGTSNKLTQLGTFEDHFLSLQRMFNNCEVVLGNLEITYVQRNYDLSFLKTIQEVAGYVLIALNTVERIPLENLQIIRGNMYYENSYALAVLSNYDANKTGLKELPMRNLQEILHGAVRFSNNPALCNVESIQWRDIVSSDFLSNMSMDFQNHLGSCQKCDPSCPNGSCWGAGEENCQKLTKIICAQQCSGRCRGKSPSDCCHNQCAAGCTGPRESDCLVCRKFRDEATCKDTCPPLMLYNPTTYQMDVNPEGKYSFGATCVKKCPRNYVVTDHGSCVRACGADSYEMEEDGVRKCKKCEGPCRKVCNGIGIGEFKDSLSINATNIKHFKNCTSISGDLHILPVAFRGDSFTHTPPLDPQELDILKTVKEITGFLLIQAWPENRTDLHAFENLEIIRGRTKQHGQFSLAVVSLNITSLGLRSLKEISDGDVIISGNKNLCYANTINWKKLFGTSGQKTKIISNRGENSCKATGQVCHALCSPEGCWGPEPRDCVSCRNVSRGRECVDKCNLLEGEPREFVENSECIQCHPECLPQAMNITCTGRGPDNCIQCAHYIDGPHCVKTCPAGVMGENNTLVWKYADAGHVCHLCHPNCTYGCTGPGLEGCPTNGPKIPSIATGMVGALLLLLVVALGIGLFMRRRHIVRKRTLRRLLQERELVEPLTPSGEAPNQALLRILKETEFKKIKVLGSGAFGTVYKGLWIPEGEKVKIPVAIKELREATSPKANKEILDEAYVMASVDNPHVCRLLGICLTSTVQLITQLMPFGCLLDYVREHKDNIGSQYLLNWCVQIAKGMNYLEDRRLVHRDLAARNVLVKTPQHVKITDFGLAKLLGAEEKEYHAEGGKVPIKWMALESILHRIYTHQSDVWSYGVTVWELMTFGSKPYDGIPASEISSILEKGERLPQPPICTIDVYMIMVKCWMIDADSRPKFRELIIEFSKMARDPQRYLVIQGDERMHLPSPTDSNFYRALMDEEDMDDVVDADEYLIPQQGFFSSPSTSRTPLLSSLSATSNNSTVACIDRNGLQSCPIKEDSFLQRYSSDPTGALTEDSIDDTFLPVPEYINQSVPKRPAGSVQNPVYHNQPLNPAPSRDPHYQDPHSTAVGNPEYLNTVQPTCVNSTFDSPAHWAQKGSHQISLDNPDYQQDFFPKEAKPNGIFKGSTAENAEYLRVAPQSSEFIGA
Chain of Epidermal growth factor receptor (Homo sapiens, UniProt P00533, T790M) (P00533 25-1210 T790M limits assumed): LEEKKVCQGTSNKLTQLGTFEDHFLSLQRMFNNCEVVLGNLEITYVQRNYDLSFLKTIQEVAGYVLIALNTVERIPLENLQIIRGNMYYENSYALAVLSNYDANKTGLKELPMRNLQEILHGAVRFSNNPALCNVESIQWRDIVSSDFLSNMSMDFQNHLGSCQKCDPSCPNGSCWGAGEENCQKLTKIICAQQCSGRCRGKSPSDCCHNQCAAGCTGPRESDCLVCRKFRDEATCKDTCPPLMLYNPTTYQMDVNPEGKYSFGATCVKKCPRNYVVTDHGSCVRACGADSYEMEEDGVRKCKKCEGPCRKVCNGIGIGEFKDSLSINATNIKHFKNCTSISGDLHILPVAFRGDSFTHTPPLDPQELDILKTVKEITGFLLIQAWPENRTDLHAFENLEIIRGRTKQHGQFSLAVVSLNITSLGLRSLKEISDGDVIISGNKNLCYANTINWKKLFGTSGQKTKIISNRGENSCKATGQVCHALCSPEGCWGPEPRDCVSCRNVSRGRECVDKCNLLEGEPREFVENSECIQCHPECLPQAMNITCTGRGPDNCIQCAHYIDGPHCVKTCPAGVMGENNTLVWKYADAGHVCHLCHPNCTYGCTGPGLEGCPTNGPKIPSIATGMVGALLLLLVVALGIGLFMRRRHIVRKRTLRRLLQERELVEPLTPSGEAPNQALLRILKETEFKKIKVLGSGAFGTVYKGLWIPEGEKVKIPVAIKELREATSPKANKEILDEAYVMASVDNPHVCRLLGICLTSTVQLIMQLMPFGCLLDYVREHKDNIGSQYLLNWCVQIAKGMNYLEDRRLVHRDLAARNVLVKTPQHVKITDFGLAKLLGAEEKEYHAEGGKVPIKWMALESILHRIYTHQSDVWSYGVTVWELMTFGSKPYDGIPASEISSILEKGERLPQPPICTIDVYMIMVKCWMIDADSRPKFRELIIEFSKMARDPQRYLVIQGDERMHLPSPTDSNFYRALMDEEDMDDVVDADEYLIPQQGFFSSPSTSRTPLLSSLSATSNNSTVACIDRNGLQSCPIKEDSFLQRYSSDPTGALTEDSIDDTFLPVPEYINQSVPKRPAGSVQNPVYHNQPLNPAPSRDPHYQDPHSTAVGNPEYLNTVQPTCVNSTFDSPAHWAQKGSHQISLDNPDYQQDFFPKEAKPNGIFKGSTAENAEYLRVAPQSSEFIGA
Chain of Epidermal growth factor receptor (Homo sapiens, UniProt P00533, L858R) (P00533 25-1210 L858R limits assumed): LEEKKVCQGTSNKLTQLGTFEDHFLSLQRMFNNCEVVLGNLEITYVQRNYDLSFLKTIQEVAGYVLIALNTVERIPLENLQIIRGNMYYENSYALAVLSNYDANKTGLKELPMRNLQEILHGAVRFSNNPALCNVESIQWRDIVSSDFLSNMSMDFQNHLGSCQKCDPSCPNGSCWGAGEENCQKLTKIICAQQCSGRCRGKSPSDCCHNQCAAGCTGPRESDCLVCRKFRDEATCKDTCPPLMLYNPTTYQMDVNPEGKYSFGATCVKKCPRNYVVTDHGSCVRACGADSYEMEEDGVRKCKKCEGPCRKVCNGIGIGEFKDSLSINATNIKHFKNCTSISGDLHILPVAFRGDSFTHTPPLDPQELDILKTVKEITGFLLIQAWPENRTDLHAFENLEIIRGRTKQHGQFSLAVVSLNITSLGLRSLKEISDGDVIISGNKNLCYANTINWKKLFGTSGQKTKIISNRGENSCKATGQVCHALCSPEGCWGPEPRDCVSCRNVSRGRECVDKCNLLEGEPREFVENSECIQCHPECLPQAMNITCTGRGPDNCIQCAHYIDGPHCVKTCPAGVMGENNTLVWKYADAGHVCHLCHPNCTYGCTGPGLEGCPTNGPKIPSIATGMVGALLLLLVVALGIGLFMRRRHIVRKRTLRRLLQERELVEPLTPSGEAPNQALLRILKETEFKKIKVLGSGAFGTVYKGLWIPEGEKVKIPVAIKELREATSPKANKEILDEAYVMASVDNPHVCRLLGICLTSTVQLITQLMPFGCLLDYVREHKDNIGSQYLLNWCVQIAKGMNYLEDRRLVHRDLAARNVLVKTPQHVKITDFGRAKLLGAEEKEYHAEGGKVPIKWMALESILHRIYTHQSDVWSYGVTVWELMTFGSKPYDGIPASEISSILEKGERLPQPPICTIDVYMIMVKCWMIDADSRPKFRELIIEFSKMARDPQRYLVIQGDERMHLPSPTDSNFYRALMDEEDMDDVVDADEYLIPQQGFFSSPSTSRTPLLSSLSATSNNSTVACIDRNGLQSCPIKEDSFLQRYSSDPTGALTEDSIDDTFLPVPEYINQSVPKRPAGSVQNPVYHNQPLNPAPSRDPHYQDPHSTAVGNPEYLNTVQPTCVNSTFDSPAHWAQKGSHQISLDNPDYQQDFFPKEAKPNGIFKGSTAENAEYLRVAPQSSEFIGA

Row | Structure (SMILES) | IC50 (NCI-H1975) [µM] | IC50 (A-431) [µM] | IC50 [1] [nM] | IC50 [2] [nM] | IC50 [3] [nM] | further results
1 | CN1CCOC[C@@H]1COc1cc2ncnc(Nc3ccc(F)c(Cl)c3)c2cc1NC(=O)[C@@H]1COC(=O)N1 | 7.4 | 18.7 |  |  |  | 
2 | CN1CCC(COc2cc3ncnc(Nc4ccc(F)c(Cl)c4F)c3cc2NC(=O)[C@H]2COC(=O)N2)CC1 | 13.5 | 5.3 |  |  |  | 
3 | CCOc1cc2ncnc(Nc3ccc(OCC4CC4)c(Cl)c3)c2cc1NC(=O)[C@@H]1COC(=O)N1 | 5.08 | 5.05 | 52.1 | 37.8 | 80.8 | IC50 (A549): 28.9 µM; IC50 (HepG2): > 100 µM
4 | COc1cc2ncnc(Nc3cccc(Br)c3)c2cc1NC(=O)[C@@H]1COC(=O)N1 | 9.08 | 7.25 | 0.38 | 0.47 | 126 | IC50 (A549): > 50 µM; IC50 (HepG2): > 100 µM
5 | CCOc1cc2ncnc(Nc3ccc(OCc4cccc(F)c4)c(Cl)c3)c2cc1NC(=O)[C@H]1NC(=O)O[C@@H]1C | 4.28 | 3.36 | 12 | 2.57 | 295 | IC50 (A549): 32.9 µM; IC50 (HepG2): 30.8 µM
6 | CCOc1cc2ncnc(Nc3ccc4c(cnn4Cc4cccc(F)c4)c3)c2cc1NC(=O)[C@@H]1COC(=O)N1 | 10.5 | 10.8 |  |  |  | 
7 | COc1cc2ncnc(Nc3cccc(C(F)(F)F)c3)c2cc1NC(=O)[C@@H]1COC(=O)N1 | 10.8 | 13.5 |  |  |  | 
8 | CCOc1cc2ncnc(N[C@@H](C)c3ccccc3)c2cc1NC(=O)[C@@H]1COC(=O)N1 | 15.3 | 16.9 | 0.71 | 5.52 | > 1000 | 
9 | O=C1N[C@H](C(=O)Nc2cc3c(Nc4ccc(F)c(Cl)c4)ncnc3cc2O[C@H]2CCOC2)CO1 | 9.33 | 22.8 |  |  |  | 
10 | CCOc1cc2ncnc(Nc3ccc(OCc4cccc(F)c4)c(Cl)c3)c2cc1NC(=O)[C@H]1COC(=O)N1 | 4.75 | 4.15 | 5.49 | 1.19 | 111 | IC50 (A549): > 50 µM; IC50 (HepG2): > 100 µM
11 | O=C1N[C@H](C(=O)Nc2cc3c(Nc4ccc(F)c(Cl)c4)ncnc3cc2OCC(F)(F)F)CO1 | > 50 | 33.9 |  |  |  | 
12 | CCOc1cc2ncnc(Nc3ccc4c(cnn4Cc4cccc(F)c4)c3)c2cc1NC(=O)[C@H]1COC(=O)N1 | > 50 | 18.9 |  |  |  | 
13 | CN1CCC(COc2cc3ncnc(Nc4ccc(F)c(Cl)c4F)c3cc2NC(=O)[C@@H]2COC(=O)N2)CC1 | 21.1 | 2.43 |  |  |  | 
14 | COc1cc2ncnc(Nc3ccc(F)c(Cl)c3)c2cc1NC(=O)[C@@H]1COC(=O)N1 | 6.8 | 9.2 | 0.31 | 1.06 | 26.3 | IC50 (A549): 14.9 µM; remaining at 24 h, 1 µM [4]: 97.1%; remaining at 24 h, 1 µM [5]: 85.8%; inhibition [6]: Active; remaining at 24 h, 1 µM [7]: 89.9%; inhibition [8]: inactive; IC50 (HepG2): > 100 µM
15 | CCOc1cc2ncnc(Nc3ccc(OCc4ccccn4)c(Cl)c3)c2cc1NC(=O)[C@@H]1COC(=O)N1 | 23.3 | > 50 |  |  |  | 
16 | CCOc1cc2ncnc(Nc3ccc(OCc4cccc(F)c4)c(Cl)c3)c2cc1NC(=O)[C@@H]1COC(=O)N1 | 3.87 | 3.89 | 5.62 | 1.34 | 53.2 | IC50 (A549): 11.6 µM; IC50 (HepG2): > 50 µM

Row | Structure (SMILES) | IC50 (NCI-H1975) [µM] | IC50 (A-431) [µM] | IC50 [1] [nM] | IC50 [2] [nM] | IC50 [3] [nM] | further results
17 | CCOc1cc2ncnc(Nc3ccc(Oc4ccc(C)nc4)c(Cl)c3)c2cc1NC(=O)[C@@H]1COC(=O)N1 | 7.65 | 11.2 |  |  |  | 
18 | O=C1N[C@H](C(=O)Nc2cc3c(Nc4ccc(F)c(Cl)c4)ncnc3cc2OCCCN2CCOCC2)CO1 | 12.3 | 48.7 | 0.83 | 4.54 | 58.7 | 
19 | O=C1N[C@H](C(=O)Nc2cc3c(Nc4ccc(F)c(Cl)c4)ncnc3cc2OCCN2CCCCC2)CO1 | 5.85 | 3.5 | 7.79 | 25.5 | 333 | IC50 (A549): 42.9 µM; IC50 (HepG2): > 50 µM
20 | COc1ccc(Nc2ncnc3cc(OC)c(NC(=O)[C@@H]4COC(=O)N4)cc23)cc1 | 10 | 34.9 |  |  |  | 
21 | O=C1N[C@@H](C(=O)Nc2cc3c(Nc4ccc(F)c(Cl)c4)ncnc3cc2OCCCN2CCOCC2)CO1 | 37.2 | > 50 |  |  |  | 
22 | CCOc1cc2ncnc(Nc3ccc(OCc4ccccn4)c(Cl)c3)c2cc1NC(=O)[C@H]1COC(=O)N1 | > 50 | > 50 |  |  |  | 
23 | COc1cc2ncnc(Nc3ccc(F)c(Cl)c3)c2cc1NC(=O)[C@H]1COC(=O)N1 | 21.2 | 16.8 |  |  |  | 
24 | CN1CC[C@H](Oc2cc3ncnc(Nc4ccc(F)c(Cl)c4)c3cc2NC(=O)[C@@H]2COC(=O)N2)C1 | 13.6 | 12.6 |  |  |  | 
25 | COCCOc1cc2ncnc(Nc3ccc(F)c(Cl)c3)c2cc1NC(=O)[C@@H]1COC(=O)N1 | 22.1 | 25.9 |  |  |  | 
26 | COc1cc2ncnc(Nc3ccc(F)c(Cl)c3)c2cc1NC(=O)[C@@H]1CCC(=O)N1 | > 50 | 21.8 |  |  |  | 
27 | COc1cc2ncnc(Nc3ccc(F)c(Cl)c3)c2cc1NC(=O)[C@H]1NC(=O)O[C@@H]1C | 8.98 | 8.65 | 0.35 | 1.98 | 40.2 | IC50 (A549): > 50 µM; IC50 (HepG2): > 50 µM
28 | O=C1N[C@@H](C(=O)Nc2cc3c(Nc4ccc(F)c(Cl)c4)ncnc3cc2O[C@H]2CCOC2)CO1 | > 50 | 11 |  |  |  | 
29 | CCOc1cc2ncnc(Nc3ccc(OCC4CC4)c(Cl)c3)c2cc1NC(=O)[C@H]1NC(=O)O[C@@H]1C | 12.7 | 7.35 |  |  |  | 
30 | COCCOc1cc2ncnc(Nc3ccc(F)c(Cl)c3)c2cc1NC(=O)[C@H]1COC(=O)N1 | > 50 | > 50 |  |  |  | 
31 | COc1cc2ncnc(Nc3cccc(Br)c3)c2cc1NC(=O)[C@H]1COC(=O)N1 | 11.1 | 14.3 |  |  |  | 
32 | CCOc1cc2ncnc(N[C@@H](C)c3ccccc3)c2cc1NC(=O)[C@H]1COC(=O)N1 | 4.95 | 15 |  |  |  | 
